ChEMBL document CHEMBL3232989, “First identification of boronic species as novel potential inhibitors of the Staphylococcus aureus NorA efflux pump” (J Med Chem, 2014)
≈ marks a conversion by molar mass, not a printed value.

What was measured:
[1] = Cytotoxicity against human KB cells assessed growth inhibition at 10 uM after 72 hrs by MTS assay; type: cell-based; conditions: read-out: GI
Method in brief: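 KB cells (from NCI) grown in DMEM with 10% FCS, penicillin-streptomycin, fungizone and glutamine, 37 °C, 5% CO2; compounds in DMSO added 24 h after plating (1% DMSO final, controls same). 72 h exposure, then MTS 3 h at 37 °C, absorbance at 490 nm; inhibition = (1 − OD490 treated/OD490 control)×100, triplicate experiments.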

[2] = tested on: Staphylococcus aureus; test: Toxicity in fluoroquinolone-resistant Staphylococcus aureus 1199B expressing NorA after 24 hrs by microdilution method; type: organism-based; conditions: in vitro
Method in brief: (§1)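 Broth microdilution in Mueller–Hinton broth, 10^6 CFU/mL per well from an 18 h 37 °C culture. Compounds come from 10 mg/mL DMSO stocks as 2-fold serial dilutions, top 128 mg/L. Plates run 24 h at 37 °C and are read at 620 nm and visually. MIC is the lowest concentration with complete growth inhibition. Duplicates; 2-fold variance accepted.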

[3] = biological target: T1, Quinolone resistance protein NorA (Staphylococcus aureus) (UniProt P0A0J7); test: Inhibition of NorA in fluoroquinolone-resistant Staphylococcus aureus 1199B assessed as potentiation of 4 ug/ml of ciprofloxacin MIC at 100 ug/ml after 24 hrs by microdilution method
T1 sequence (whole entry): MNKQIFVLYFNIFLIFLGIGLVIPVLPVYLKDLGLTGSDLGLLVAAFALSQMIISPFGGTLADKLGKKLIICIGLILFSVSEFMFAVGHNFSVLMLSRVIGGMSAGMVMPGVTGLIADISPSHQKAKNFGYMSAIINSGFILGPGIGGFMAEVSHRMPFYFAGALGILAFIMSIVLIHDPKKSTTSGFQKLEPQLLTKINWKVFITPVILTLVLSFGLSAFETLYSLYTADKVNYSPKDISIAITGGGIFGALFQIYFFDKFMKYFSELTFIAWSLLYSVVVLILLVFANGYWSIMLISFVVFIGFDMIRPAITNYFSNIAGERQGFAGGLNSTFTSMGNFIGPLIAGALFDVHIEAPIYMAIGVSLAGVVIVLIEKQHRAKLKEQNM
Method in brief: (§2)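 Combination with ciprofloxacin 4 μg/mL (MIC/4) against SA-1199B in MH broth microdilution, 10^6 CFU/mL, 24 h at 37 °C, read at 620 nm and visually. Compounds are first screened at 100 μg/mL; actives are 2-fold serially diluted. MMC4 is the lowest inhibitor concentration giving antibacterial activity with subinhibitory ciprofloxacin. Duplicates.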

[4] = tested on: Staphylococcus aureus; test: Toxicity in fluoroquinolone-resistant Staphylococcus aureus 1199B expressing NorA at 100 ug/ml after 24 hrs by microdilution method; type: organism-based
Method in brief: (§3)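 Single-point screen at 100 μg/mL of compound alone in MH broth microdilution, 10^6 CFU/mL, 24 h at 37 °C. Growth is read at 620 nm and visually, giving percent growth inhibition. Compounds inhibiting more than 90% then go to MIC determination. Duplicates.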

[5] = tested on: Staphylococcus aureus; test: Toxicity in Staphylococcus aureus ATCC 25923 after 24 hrs by microdilution method; type: organism-based
Method in brief: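 Mueller–Hinton broth microdilution; inoculum from frozen culture grown 18 h at 37 °C, 10^6 CFU/mL per well. Compounds (10 mg/mL DMSO stock) in 2-fold serial dilutions, highest 128 mg/L, first screened at 100 μg/mL. MIC = complete growth inhibition after 24 h at 37 °C, read at 620 nm and visually; duplicate; ampicillin control.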

[6] = tested on: Staphylococcus aureus; test: Toxicity in Staphylococcus aureus ATCC 25923 at 100 ug/ml after 24 hrs by microdilution method; type: organism-based; method in brief: as §3
[7] = tested on: Staphylococcus aureus subsp. aureus RN4220; test: Inhibition of MsrA in macrolide-resistant Staphylococcus aureus RN4220 harboring pUL5054 assessed as potentiation of 4 ug/ml of […] erythromycin MIC after 24 hrs by microdilution method (reference value: […] ug/ml)
[8] = tested on: Staphylococcus aureus; test: Antibacterial activity against Staphylococcus aureus ATCC 25923 after 24 hrs by microdilution method; type: functional; conditions: ATCC 25923, 24 h; method in brief: as §1
[9] = biological target: T1, Quinolone resistance protein NorA (Staphylococcus aureus); test: Inhibition of NorA in fluoroquinolone-resistant Staphylococcus aureus 1199B assessed as potentiation of 4 ug/ml of ciprofloxacin MIC at 1 ug/ml after 24 hrs by microdilution method; method in brief: as §2
[10] = tested on: Staphylococcus aureus; test: Antibacterial activity against fluoroquinolone-resistant Staphylococcus aureus 1199B expressing NorA after 24 hrs by microdilution method; type: functional; method in brief: as §1

Cc1cc(B(O)O)ccc1Cl
inhibition at 72 h, 10 µM [1]: 0% | MIC [2]: > 128 µg/mL | Activity [3]: 2 µg/mL

OB(O)c1ccc(OCc2ccccc2)cc1
inhibition at 72 h, 10 µM [1]: 6% | MIC [2]: > 128 µg/mL | Activity [3]: 0.5 µg/mL

OB(O)c1cccnc1F
inhibition at 72 h, 10 µM [1]: 4% | growth inhibition (GI) [4]: < 90% | Activity [3]: 8 µg/mL | MIC [5]: >= 64 ug ml-1 | growth inhibition (GI) [6]: < 90%

OB(O)c1ccccc1Oc1ccccc1
inhibition at 72 h, 10 µM [1]: 10% | Activity [7]: 32 µg/mL | MIC [2]: 32 µg/mL (≈ 150 µM) | Activity [3]: 32 µg/mL

O=Cc1ccc(B(O)O)cc1Cl
inhibition at 72 h, 10 µM [1]: 100% | Activity [7]: 32 µg/mL | MIC [2]: 32 µg/mL (≈ 174 µM) | Activity [3]: 4 µg/mL | MIC [5]: >= 64 ug ml-1

O=C(O)c1cn(C2CC2)c2cc(N3CCNCC3)c(F)cc2c1=O [CIPROFLOXACIN]
MIC [8]: 0.5 µg/mL (≈ 1.51 µM) | MIC [5]: >= 64 ug ml-1

OB(O)c1ccc(Br)cc1
inhibition at 72 h, 10 µM [1]: 0% | MIC [2]: > 128 µg/mL | Activity [3]: 2 µg/mL

Cc1c(B(O)O)ccc2ccccc12
inhibition at 72 h, 10 µM [1]: 0% | growth inhibition (GI) [4]: < 90% | Activity [3]: 8 µg/mL | MIC [5]: >= 64 ug ml-1 | growth inhibition (GI) [6]: < 90%

O=Cc1ccc(B(O)O)cc1C(F)(F)F
inhibition at 72 h, 10 µM [1]: 100% | Activity [7]: 32 µg/mL | MIC [2]: 32 µg/mL (≈ 147 µM) | Activity [3]: 16 µg/mL | MIC [5]: >= 64 ug ml-1

CC(C)(O)C(C)(C)OB(OC(C)(C)C(C)(C)O)c1ccnc(F)c1
inhibition at 72 h, 10 µM [1]: 0% | growth inhibition (GI) [4]: < 90% | Activity [3]: 2 µg/mL | MIC [5]: >= 64 ug ml-1 | growth inhibition (GI) [6]: < 90%

Cn1nccc1B1OC(C)(C)C(C)(C)O1
inhibition at 72 h, 10 µM [1]: 0% | growth inhibition (GI) [4]: < 90% | Activity [3]: 8 µg/mL | MIC [5]: >= 64 ug ml-1 | growth inhibition (GI) [6]: < 90%

CC1(C)S[C@@H]2[C@H](NC(=O)[C@H](N)c3ccccc3)C(=O)N2[C@H]1C(=O)O [AMPICILLIN]
MIC [8]: 0.25 µg/mL (≈ 0.715 µM) | MIC [5]: >= 64 ug ml-1

OB(O)c1ccc(Oc2ccc(Cl)nc2)nc1
inhibition at 72 h, 10 µM [1]: 0% | growth inhibition (GI) [4]: < 90% | Activity [3]: 4 µg/mL | MIC [5]: >= 64 ug ml-1 | growth inhibition (GI) [6]: < 90%

CCOc1ccc(B(O)O)cn1
inhibition at 72 h, 10 µM [1]: 0% | growth inhibition (GI) [4]: < 90% | Activity [3]: 4 µg/mL | MIC [5]: >= 64 ug ml-1 | growth inhibition (GI) [6]: < 90%

CC(=O)OCc1ccc(B(OC(C)(C)C(C)(C)O)OC(C)(C)C(C)(C)O)cc1
inhibition at 72 h, 10 µM [1]: 6% | growth inhibition (GI) [4]: < 90% | Activity [3]: 4 µg/mL | MIC [5]: >= 64 ug ml-1 | growth inhibition (GI) [6]: < 90%

OB(O)c1ccsc1
inhibition at 72 h, 10 µM [1]: 0% | growth inhibition (GI) [4]: < 90% | Activity [3]: 8 µg/mL | MIC [5]: >= 64 ug ml-1 | growth inhibition (GI) [6]: < 90%

OB(O)c1ccc(OCc2ccccc2)nc1
inhibition at 72 h, 10 µM [1]: 2% | growth inhibition (GI) [4]: < 90% | Activity [3]: 1 µg/mL | fold change (FC) [9]: 4 | MIC [5]: >= 64 ug ml-1 | growth inhibition (GI) [6]: < 90%

OB(O)c1ccc(Oc2cncc(Cl)c2)nc1
inhibition at 72 h, 10 µM [1]: 0% | growth inhibition (GI) [4]: < 90% | Activity [3]: 8 µg/mL | MIC [5]: >= 64 ug ml-1 | growth inhibition (GI) [6]: < 90%

OB(O)c1ccc2ccccc2c1
inhibition at 72 h, 10 µM [1]: 3% | MIC [2]: > 128 µg/mL | Activity [3]: 4 µg/mL

OB(O)c1ccc(Cl)nc1
inhibition at 72 h, 10 µM [1]: 1% | growth inhibition (GI) [4]: < 90% | Activity [3]: 8 µg/mL | MIC [5]: >= 64 ug ml-1 | growth inhibition (GI) [6]: < 90%

OB(O)c1ccc(Br)nc1
inhibition at 72 h, 10 µM [1]: 1% | growth inhibition (GI) [4]: < 90% | Activity [3]: 8 µg/mL | MIC [5]: >= 64 ug ml-1 | growth inhibition (GI) [6]: < 90%

CSc1ccc(B(O)O)cn1
inhibition at 72 h, 10 µM [1]: 0% | growth inhibition (GI) [4]: < 90% | Activity [3]: 8 µg/mL | MIC [5]: >= 64 ug ml-1 | growth inhibition (GI) [6]: < 90%

CC(=O)n1ncc2c(B3OC(C)(C)C(C)(C)O3)cccc21
inhibition at 72 h, 10 µM [1]: 0% | growth inhibition (GI) [4]: < 90% | Activity [3]: 8 µg/mL | MIC [5]: >= 64 ug ml-1 | growth inhibition (GI) [6]: < 90%

Cc1cc(B(O)O)cnc1Cl
inhibition at 72 h, 10 µM [1]: 0% | MIC [2]: > 128 µg/mL | Activity [3]: 4 µg/mL | MIC [5]: >= 64 ug ml-1 | growth inhibition (GI) [6]: < 90%

OB(O)c1ccc(Cl)cc1
inhibition at 72 h, 10 µM [1]: 0% | MIC [2]: 64 µg/mL (≈ 409 µM) | Activity [3]: 1 µg/mL

CC(C)(O)C(C)(C)OB(OC(C)(C)C(C)(C)O)c1ccc(Br)nc1
inhibition at 72 h, 10 µM [1]: 0% | growth inhibition (GI) [4]: < 90% | Activity [3]: 8 µg/mL | MIC [5]: >= 64 ug ml-1 | growth inhibition (GI) [6]: < 90%

CC[C@H]1OC(=O)[C@H](C)[C@@H](O[C@H]2C[C@@](C)(OC)[C@@H](O)[C@H](C)O2)[C@H](C)[C@@H](O[C@@H]2O[C@H](C)C[C@H](N(C)C)[C@H]2O)[C@](C)(O)C[C@@H](C)C(=O)[C@H](C)[C@@H](O)[C@]1(C)O [ERYTHROMYCIN]
MIC [8]: 0.5 µg/mL (≈ 0.681 µM) | MIC [10]: 128 µg/mL (≈ 174 µM)

OB(O)c1cnc2ccccc2c1
inhibition at 72 h, 10 µM [1]: 0% | growth inhibition (GI) [4]: < 90% | Activity [3]: 4 µg/mL | MIC [5]: >= 64 ug ml-1 | growth inhibition (GI) [6]: < 90%
